From the RNAGym collection of RNA variant scans (doi:10.1038/s41586-018-0170-7)

B1: tRNA (parent)
chain: GUUCCGUUGGCGUAAUGGUAACGCGUCUCCCUCCUAAGGAGAAGACUGCGGGUUCGAGUCCCGUACGGAACG

Variants of: B1
Test: yeast fitness, log relative to wild type (ln ratio); higher = fitter; tRNA-Arg(CCU), competitive growth, 37 C, 1 M NaCl
In short: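 For each genotype, fitness is defined as the natural log of its generation number over the wild type's. The tRNA-Arg(CCU) variant library was on a HIS3 centromeric plasmid in BY4742 with the chromosomal gene removed, and pools were first grown 4 generations in SC-HIS at 30 °C and then ~6.5 generations (~26.5 h) in SC-HIS 1M NaCl at 37 °C. Generations were calculated from OD-scaled log2 output/input frequency, weighted by inverse variance across replicates, using counts from 125 bp paired-end Illumina sequencing.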
For AUUCCAUUGGCGUAAUGGUAACGCGUCUCCCUCCUAAGGAGAAGAUUGCGGGUUCGAGUCCCGUAAGGAUUG [G1A G6A C46U C66A A70U C71U], the “yeast fitness (ln)” value was -0.15. With AUUCCAUUGGCGUAAUGGUAACGCGUCUCCCUCCUAAGGAGAAGACUGCGGGUUCGAGUCCCGUAAGGAUCG [G1A G6A C66A A70U] the “yeast fitness (ln)” value was -0.0411. In the case of AUUCCAUUGGCGUAAUGGUAACGCGUCUCCCUCCUAAGGAGAAGACUGCGGGUUCGAGUCCCGUAUGGGAUG [G1A G6A C66U A69G C71U], the “yeast fitness (ln)” value is reported as -0.0291. In the case of AUUCCUUUGGCGUAAUGGUAACGCGUCUCCCUCCUAAGGAGACGAUUGCGGGUUCGAGUCCCGUAAGGGUCG [G1A G6U A43C C46U C66A A69G A70U], the “yeast fitness (ln)” value is reported as -0.474. In the case of AUUCCUUUGGCGUAAUGGUAACGCGUCUCCCUCCUAAGGAGACGAUUGCGGGUUCGAGUCCCGUAAGGGGCG [G1A G6U A43C C46U C66A A69G A70G], the “yeast fitness (ln)” value is reported as -0.258. For AUUCCAUUGGCGUAAUGGUAACGCGUCUCCCUCCUAAGGAGAAGAUUGCGGGUUCGAGUCCCGUAUGGGGCG [G1A G6A C46U C66U A69G A70G], the “yeast fitness (ln)” value was -0.136. In the case of AUUCCAUUGGCGUAAUGGUAACGCGUCUCCCUCCUAAGGAGAAGAUUGCGGGUUCGAGUCCCGUAUGGGUCG [G1A G6A C46U C66U A69G A70U], the “yeast fitness (ln)” value is reported as -0.0453. For AUUCCAUUGGCGUAAUGGUAACGCGUCUCCCUCCUAAGGAGAAGACUGCGGGUUCGAGUCCCGUAUGGAAUG [G1A G6A C66U C71U], the “yeast fitness (ln)” value was -0.0242. In the case of AUUCCUUUGGCGUAAUGGUAACGCGUCUCCCUCCUAAGGAGACGAUUGCGGGUUCGAGUCCCGUACGGAGUG [G1A G6U A43C C46U A70G C71U], the “yeast fitness (ln)” value is reported as -0.301. In the case of AUUCCAUUGGCGUAAUGGUAACGCGUCUCCCUCCUAAGGAGAAGAUUGCGGGUUCGAGUCCCGUAUGGAAUG [G1A G6A C46U C66U C71U], the “yeast fitness (ln)” value is reported as 0.000947. With AUUCCAUUGGCGUAAUGGUAACGCGUUUCCCUCCUAAGGAGAAGACUGCGGGUUCGAGUCCCGUAUGGAAUG [G1A G6A C27U C66U C71U] the “yeast fitness (ln)” value was -0.0761. For AUUCCAUUGGCGUAAUGGUAACGCGUCUCCCUCCUAAGGAGAAGACUGCGGGUUCGAGUCCCGUACGGAAUG [G1A G6A C71U], the “yeast fitness (ln)” value was -0.363. In the case of AUUCCAUUGGCGUAAUGGUAACGCGUCUCCCUCCUAAGGAGAAGACUGCGGGUUCGAGUCCCGUAUGGGUCG [G1A G6A C66U A69G A70U], the “yeast fitness (ln)” value is reported as -0.102. In the case of AUUCCAUUGGCGUAAUGGUAACGCGUCUCCCUCCUAAGGAGAAGACUGCGGGUUCGAGUCCCGUAUGGGGCG [G1A G6A C66U A69G A70G], the “yeast fitness (ln)” value is reported as -0.235. In the case of AUUCCAUUGGCGUAAUGGUAACGCGUCUCCCUCCUAAGGAGAAGAUUGCGGGUUCGAGUCCCGUAUGGAGUG [G1A G6A C46U C66U A70G C71U], the “yeast fitness (ln)” value is reported as -0.0284. With AUUCCUUUGGCGUAAUGGUAACGCGUCUCCCUCCUAAGGAGACGAUUGCGGGUUCGAGUCCCGUACGGGGUG [G1A G6U A43C C46U A69G A70G C71U] the “yeast fitness (ln)” value was -0.321. For AUUCCAUUGGCGUAAUGGUAACGCGUCUCCCUCCUAAGGAGAAGAUUGCGGGUUCGAGUCCCGUACGGGGUG [G1A G6A C46U A69G A70G C71U], the “yeast fitness (ln)” value was -0.129. For AUUCCAUUGGCGUAAUGGUAACGCGUCUCCCUCCUAAGGAGAAGAUUGCGGGUUCGAGUCCCGUAUGGGACG [G1A G6A C46U C66U A69G], the “yeast fitness (ln)” value was -0.423. With AUUCCUUUGGCGUAAUGGUAACGCGUCUCCCUCCUAAGGAGACGAUUGCGGGUUCGAGUCCCGUACGGGUCG [G1A G6U A43C C46U A69G A70U] the “yeast fitness (ln)” value was -0.272. With AUUCCUUUGGCGUAAUGGUAACGCGUCUCCCUCCUAAGGAGACGAUUGCGGGUUCGAGUCCCGUACGGGGCG [G1A G6U A43C C46U A69G A70G] the “yeast fitness (ln)” value was -0.281. In the case of AUUCCUUUGGCGUAAUGGUAACGCGUCUCCCUCCUAAGGAGACGAUUGCGGGUUCGAGUCCCGUACGGGAUG [G1A G6U A43C C46U A69G C71U], the “yeast fitness (ln)” value is reported as -0.263. In the case of AUUCCAUUGGCGUAAUGGUAACGCGUUUCCCUCCUAAGGAGAAGACUGCGGGUUCGAGUCCCGUAUGGAUUG [G1A G6A C27U C66U A70U C71U], the “yeast fitness (ln)” value is reported as -0.461. In the case of AUUCCUUUGGCGUAAUGGUAACGCGUCUCCCUCCUAAGGAGACGACUGCGGGUUCGAGUCCCGUACGGGUUG [G1A G6U A43C A69G A70U C71U], the “yeast fitness (ln)” value is reported as -0.524. With AUUCCAUUGGCGUAAUGGUAACGCGUCUCCCUCCUAAGGAGAAGAUUGCGGGUUCGAGUCCCGUACGGAACG [G1A G6A C46U] the “yeast fitness (ln)” value was -0.0333. In the case of AUUCCUUUGGCGUAAUGGUAACGCGUCUCCCUCCUAAGGAGACGACUGCGGGUUCGAGUCCCGUACGGAUUG [G1A G6U A43C A70U C71U], the “yeast fitness (ln)” value is reported as -0.303. For AUUCCUUUGGCGUAAUGGUAACGCGUCUCCCUCCUAAGGAGAAGACUGCGGGUUCGAGUCCCGUACGGAACG [G1A G6U], the “yeast fitness (ln)” value was -0.0886. With AUUCCAUUGGCGUAAUGGUAACGCGUCUCCCUCCUAAGGAGAAGAUUGCGGGUUCGAGUCCCGUAAGGAAUG [G1A G6A C46U C66A C71U] the “yeast fitness (ln)” value was -0.258. For AUUCCAUUGGCGUAAUGGUAACGCGUCUCCCUCCUAAGGAGAAGAUUGCGGGUUCGAGUCCCGUAUGGAACG [G1A G6A C46U C66U], the “yeast fitness (ln)” value was -0.072. With AUUCCAUUGGCGUAAUGGUAACGCGUCUCCCUCCUAAGGAGAAGAUUGCGGGUUCGAGUCCCGUAAGGAGUG [G1A G6A C46U C66A A70G C71U] the “yeast fitness (ln)” value was -0.128. In the case of AUUCCAUUGGCGUAAUGGUAACGCGUCUCCCUCCUAAGGAGAAGACUGCGGGUUCGAGUCCCGUAUGGAGUG [G1A G6A C66U A70G C71U], the “yeast fitness (ln)” value is reported as -0.0543. In the case of AUUCCAUUGGCGUAAUGGUAACGCGUCUCCCUCCUAAGGAGAAGAUUGCGGGUUCGAGUCCCGUACGGGUUG [G1A G6A C46U A69G A70U C71U], the “yeast fitness (ln)” value is reported as -0.256. In the case of AUUCCAUUGGCGUAAUGGUAACGCGUCUCCCUCCUAAGGAGAAGAUUGCGGGUUCGAGUCCCGUACGGAGCG [G1A G6A C46U A70G], the “yeast fitness (ln)” value is reported as -0.0807. For AUUCCAUUGGCGUAAUGGUAACGCGUCUCCCUCCUAAGGAGAAGAUUGCGGGUUCGAGUCCCGUACGGAUCG [G1A G6A C46U A70U], the “yeast fitness (ln)” value was -0.103. For AUUCCAUUGGCGUAAUGGUAACGCGUCUCCCUCCUAAGGAGAAGAUUGCGGGUUCGAGUCCCGUACGGAUUG [G1A G6A C46U A70U C71U], the “yeast fitness (ln)” value was -0.0983. In the case of AUUCCUUUGGCGUAAUGGUAACGCGUCUCCCUCCUAAGGAGACGAUUGCGGGUUCGAGUCCCGUAAGGGGUG [G1A G6U A43C C46U C66A A69G A70G C71U], the “yeast fitness (ln)” value is reported as -0.393. In the case of AUUCCAUUGGCGUAAUGGUAACGCGUCUCCCUCCUAAGGAGAAGAUUGCGGGUUCGAGUCCCGUACGGAAUG [G1A G6A C46U C71U], the “yeast fitness (ln)” value is reported as -0.109. For AUUCCUUUGGCGUAAUGGUAACGCGUCUCCCUCCUAAGGAGACGACUGCGGGUUCGAGUCCCGUACGGAGCG [G1A G6U A43C A70G], the “yeast fitness (ln)” value was -0.21. In the case of AUUCCUUUGGCGUAAUGGUAACGCGUCUCCCUCCUAAGGAGACGACUGCGGGUUCGAGUCCCGUACGGAUCG [G1A G6U A43C A70U], the “yeast fitness (ln)” value is reported as -0.247.
